Results on two molecules are retold here after ChEMBL document CHEMBL4138072, “Identification of mitoxantrone as a new inhibitor of ROS1 fusion protein in non-small cell lung cancer cells” (Medchemcomm, 2017).

In experiment [1] the test system is HCC78. Nature of the experiment: Induction of apoptosis in human HCC78 cells assessed as necrotic cells level at 2.5 uM incubated fro 48 hrs by Annexin-V FITC and propidium iodide staining based flow cytometry (reference value: 0.06%). It counts as functional.
Experiment [2] relates to HCC78. In words: Induction of apoptosis in human HCC78 cells assessed as viable cells level at 2.5 uM incubated fro 48 hrs by Annexin-V FITC and propidium iodide staining based flow cytometry (reference value: 80.8%). Type of experiment: functional.
For experiment [3], the target named is T1, Proto-oncogene tyrosine-protein kinase ROS (Homo sapiens, UniProt P08922). The settings on record: HCC78, 2.5 uM.
T1 sequence (P08922 whole entry): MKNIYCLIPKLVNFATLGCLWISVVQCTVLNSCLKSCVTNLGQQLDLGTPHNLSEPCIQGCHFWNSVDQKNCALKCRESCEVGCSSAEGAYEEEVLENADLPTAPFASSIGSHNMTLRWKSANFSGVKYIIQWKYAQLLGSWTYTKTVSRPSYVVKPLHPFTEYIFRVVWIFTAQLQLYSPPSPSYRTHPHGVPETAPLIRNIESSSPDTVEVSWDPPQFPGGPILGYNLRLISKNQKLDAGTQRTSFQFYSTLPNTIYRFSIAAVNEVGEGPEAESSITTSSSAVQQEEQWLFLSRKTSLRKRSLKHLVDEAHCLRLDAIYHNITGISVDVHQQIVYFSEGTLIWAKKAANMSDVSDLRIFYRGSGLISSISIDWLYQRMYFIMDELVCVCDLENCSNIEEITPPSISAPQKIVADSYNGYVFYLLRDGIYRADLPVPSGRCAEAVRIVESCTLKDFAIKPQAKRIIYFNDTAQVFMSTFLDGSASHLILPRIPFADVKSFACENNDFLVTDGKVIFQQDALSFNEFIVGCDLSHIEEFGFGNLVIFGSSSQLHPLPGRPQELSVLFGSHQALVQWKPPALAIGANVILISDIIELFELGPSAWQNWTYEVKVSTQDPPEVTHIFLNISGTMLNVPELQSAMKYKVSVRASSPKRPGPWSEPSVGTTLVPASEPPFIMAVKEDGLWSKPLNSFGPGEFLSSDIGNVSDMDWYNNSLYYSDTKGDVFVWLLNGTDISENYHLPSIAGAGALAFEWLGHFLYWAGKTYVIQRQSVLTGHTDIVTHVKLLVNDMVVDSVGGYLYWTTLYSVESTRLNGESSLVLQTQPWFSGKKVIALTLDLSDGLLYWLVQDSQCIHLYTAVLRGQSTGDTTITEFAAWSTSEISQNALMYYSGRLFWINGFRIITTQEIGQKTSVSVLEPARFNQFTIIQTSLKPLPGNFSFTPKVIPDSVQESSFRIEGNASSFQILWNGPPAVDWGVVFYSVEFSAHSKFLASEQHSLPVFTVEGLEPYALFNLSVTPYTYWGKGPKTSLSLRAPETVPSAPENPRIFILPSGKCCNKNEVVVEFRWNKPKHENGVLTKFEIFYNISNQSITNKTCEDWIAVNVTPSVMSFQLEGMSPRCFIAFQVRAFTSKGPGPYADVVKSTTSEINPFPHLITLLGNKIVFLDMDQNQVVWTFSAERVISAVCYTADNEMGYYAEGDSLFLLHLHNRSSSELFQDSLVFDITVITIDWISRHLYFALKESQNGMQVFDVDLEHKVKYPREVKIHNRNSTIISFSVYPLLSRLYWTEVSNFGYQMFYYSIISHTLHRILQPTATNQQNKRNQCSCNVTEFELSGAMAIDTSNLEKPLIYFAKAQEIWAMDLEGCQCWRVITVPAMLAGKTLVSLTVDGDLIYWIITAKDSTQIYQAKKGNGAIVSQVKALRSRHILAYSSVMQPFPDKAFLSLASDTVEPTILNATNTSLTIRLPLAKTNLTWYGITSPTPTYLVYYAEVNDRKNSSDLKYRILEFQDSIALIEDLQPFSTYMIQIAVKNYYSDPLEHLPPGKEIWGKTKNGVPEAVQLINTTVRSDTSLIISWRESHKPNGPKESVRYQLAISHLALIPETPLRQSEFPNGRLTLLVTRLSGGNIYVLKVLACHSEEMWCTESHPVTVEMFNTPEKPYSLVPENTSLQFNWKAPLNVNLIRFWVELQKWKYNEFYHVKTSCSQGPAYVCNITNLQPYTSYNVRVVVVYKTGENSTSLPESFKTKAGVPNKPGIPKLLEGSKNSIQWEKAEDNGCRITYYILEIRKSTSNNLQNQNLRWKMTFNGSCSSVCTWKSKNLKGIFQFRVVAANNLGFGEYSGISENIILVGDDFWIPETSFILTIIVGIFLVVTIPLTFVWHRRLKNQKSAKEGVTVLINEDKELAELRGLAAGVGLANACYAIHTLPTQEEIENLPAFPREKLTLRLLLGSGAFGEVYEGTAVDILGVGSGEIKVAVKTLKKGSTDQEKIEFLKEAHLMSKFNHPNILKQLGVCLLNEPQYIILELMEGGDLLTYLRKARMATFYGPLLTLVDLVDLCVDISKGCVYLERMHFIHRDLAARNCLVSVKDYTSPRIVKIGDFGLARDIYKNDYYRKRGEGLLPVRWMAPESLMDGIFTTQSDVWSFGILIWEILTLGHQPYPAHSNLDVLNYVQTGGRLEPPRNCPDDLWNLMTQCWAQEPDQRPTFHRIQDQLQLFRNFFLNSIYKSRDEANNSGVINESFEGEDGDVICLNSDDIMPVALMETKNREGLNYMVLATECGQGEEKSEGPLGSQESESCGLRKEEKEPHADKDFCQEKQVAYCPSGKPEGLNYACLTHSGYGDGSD
Experiment [4] has as its target T1, Proto-oncogene tyrosine-protein kinase ROS. The settings on record: HCC78, 2.5 uM. The source holds these as a separate data set.
Experiment [5] deals with HCC78. In words: Induction of apoptosis in human HCC78 cells assessed as early apoptotic cells level at 2.5 uM incubated fro 48 hrs by Annexin-V FITC and propidium iodide staining based flow cytometry (reference value: 6.33%). It counts as functional.
Experiment [6] concerns HCC78. In words: Induction of apoptosis in human HCC78 cells assessed as late apoptotic cells level at 2.5 uM incubated fro 48 hrs by Annexin-V FITC and propidium iodide staining based flow cytometry (reference value: 13.8%). It counts as functional. In general terms: Flow cytometry measures light scatter and fluorescence of single cells or particles in a stream.
Experiment [7] has as its target T1, Proto-oncogene tyrosine-protein kinase ROS. The settings on record: HCC78, 2.5 uM. This is another data set of the same source.
Experiment [8] has the same target. The settings on record: HCC78, 2.5 uM. This is another data set of the same source.
The test system of experiment [9] is HCC78. In words: Induction of apoptosis in human HCC78 cells assessed as early apoptotic cells level at 5 nM incubated fro 48 hrs by Annexin-V FITC and propidium iodide staining based flow cytometry (reference value: 6.33%). It counts as functional.
Experiment [10] deals with T1, Proto-oncogene tyrosine-protein kinase ROS. Nature of the experiment: Inhibition of ROS1 (unknown origin) using poly (Glu,Tyr)4:1 substrate and ATP incubated for 60 mins by ELISA. The gist of the method:
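Purified recombinant ROS1 on poly(Glu,Tyr)4:1-coated wells (20 μg/ml coating). Reaction run in HEPES pH 7.4 buffer with MgCl2, MnCl2, Na3VO4 and DTT, with 10 μmol/l ATP solution and compound in 1% DMSO, 60 min at 37 °C. Phosphotyrosine detected by PY99 antibody, then HRP anti-mouse IgG and o-phenylenediamine, read at A490. Inhibition calculated as % of DMSO control. IC50 derived from curves in two experiments.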
Background: In an ELISA, binding on a coated surface is turned into a signal by an enzyme label.

Experiment [11] relates to HCC78. In words: Induction of apoptosis in human HCC78 cells incubated fro 48 hrs by Annexin-V FITC and propidium iodide staining based flow cytometry. Type of experiment: functional, cell-based.
The subject of experiment [12] is HCC78. Nature of the experiment: Induction of apoptosis in human HCC78 cells assessed as viable cells level at 10 nM incubated fro 48 hrs by Annexin-V FITC and propidium iodide staining based flow cytometry (reference value: 80.8%). Type of experiment: functional.
The test system of experiment [13] is HCC78. Nature of the experiment: Induction of apoptosis in human HCC78 cells assessed as early apoptotic cells level at 10 nM incubated fro 48 hrs by Annexin-V FITC and propidium iodide staining based flow cytometry (reference value: 6.33%). It counts as functional.
The subject of experiment [14] is HCC78. In words: Induction of apoptosis in human HCC78 cells assessed as necrotic cells level at 10 nM incubated fro 48 hrs by Annexin-V FITC and propidium iodide staining based flow cytometry (reference value: 0.06%). It counts as functional.
Experiment [15] has as its target T1, Proto-oncogene tyrosine-protein kinase ROS. In words: Inhibition of ROS1 in human HCC78 cells assessed as reduction in AKT phosphorylation incubated for 48 hrs by Western blot method. It counts as cell-based. In short, it runs like this: (§1)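 HCC78 cells plated overnight in 6-well plates, treated for 48 h, then lysed in RIPA buffer with protease/phosphatase inhibitors. Equal protein loaded for SDS-PAGE and transferred to nitrocellulose. Blocked in 5% milk/TBST, probed overnight at 4 °C for p-ROS1, ROS1, p-STAT3, STAT3, p-AKT, AKT, p-ERK, ERK and GAPDH, and detected with fluorescent secondary antibodies on an infrared scanner.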
(Immunoblotting shows a protein as a band on a membrane.)

For experiment [16], the system named is CCD 19Lu. Nature of the experiment: Cytotoxicity in human CCD-19Lu cells assessed as reduction in cell viability incubated for 72 hrs by MTT assay. It counts as cell-based.
Experiment [17] relates to HCC78. Nature of the experiment: Cytotoxicity in human HCC78 cells assessed as reduction in cell viability incubated for 72 hrs by MTT assay. It counts as functional, cell-based. The settings on record: HCC78, 72 h. The gist of the method: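 3000 cells per well, allowed to adhere overnight, then exposed to DMSO or a concentration series for 72 h. MTT (5 mg/ml stock) added for a further 4 h, and crystals dissolved in 10% SDS/0.1 mM HCl. A570 read. Viability expressed relative to untreated controls from at least 3 independent experiments. HCC78 cells were grown in RPMI-1640 with 10% FBS and penicillin/streptomycin at 37 °C under 5% CO2.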

The subject of experiment [18] is HCC78. In words: Induction of apoptosis in human HCC78 cells assessed as viable cells level at 5 nM incubated fro 48 hrs by Annexin-V FITC and propidium iodide staining based flow cytometry (reference value: 80.8%). It counts as functional.
The subject of experiment [19] is HCC78. Nature of the experiment: Induction of apoptosis in human HCC78 cells assessed as late apoptotic cells level at 5 nM incubated fro 48 hrs by Annexin-V FITC and propidium iodide staining based flow cytometry (reference value: 13.8%). Type of experiment: functional.
For experiment [20], the system named is HCC78. In words: Induction of apoptosis in human HCC78 cells assessed as late apoptotic cells level at 10 nM incubated fro 48 hrs by Annexin-V FITC and propidium iodide staining based flow cytometry (reference value: 13.8%). It counts as functional.
Experiment [21] concerns the target T1, Proto-oncogene tyrosine-protein kinase ROS. Nature of the experiment: Inhibition of ROS1 in human HCC78 cells assessed as reduction in STAT3 phosphorylation incubated for 48 hrs by Western blot method. Type of experiment: cell-based. In short, it runs like this: as §1
For experiment [22] the target is unchanged. Nature of the experiment: Inhibition of ROS1 phosphorylation in human HCC78 cells incubated for 48 hrs by Western blot method. It counts as cell-based. In short, it runs like this:
as §1

Experiment [23] deals with HCC78. In words: Induction of apoptosis in human HCC78 cells assessed as early apoptotic cells level at 20 nM incubated fro 48 hrs by Annexin-V FITC and propidium iodide staining based flow cytometry (reference value: 6.33%). It counts as functional.
Experiment [24] deals with HCC78. In words: Induction of apoptosis in human HCC78 cells assessed as late apoptotic cells level at 20 nM incubated fro 48 hrs by Annexin-V FITC and propidium iodide staining based flow cytometry (reference value: 13.8%). It counts as functional.
Experiment [25] has as its target T1, Proto-oncogene tyrosine-protein kinase ROS. Nature of the experiment: Inhibition of ROS1 in human HCC78 cells assessed as reduction in ERK phosphorylation incubated for 48 hrs by Western blot method. Type of experiment: cell-based. The gist of the method:
as §1

Experiment [26] concerns HCC78. In words: Induction of apoptosis in human HCC78 cells assessed as necrotic cells level at 20 nM incubated fro 48 hrs by Annexin-V FITC and propidium iodide staining based flow cytometry (reference value: 0.06%). Type of experiment: functional.
Experiment [27] deals with HCC78. In words: Induction of apoptosis in human HCC78 cells assessed as viable cells level at 20 nM incubated fro 48 hrs by Annexin-V FITC and propidium iodide staining based flow cytometry (reference value: 80.8%). It counts as functional.
Experiment [28] has as its system HCC78. Nature of the experiment: Induction of apoptosis in human HCC78 cells assessed as necrotic cells level at 5 nM incubated fro 48 hrs by Annexin-V FITC and propidium iodide staining based flow cytometry (reference value: 0.06%). Type of experiment: functional.

In general, IC50 refers to the concentration that gives 50% inhibition.

The structures appear in SMILES notation. The source made the active and inactive calls. No cut-off for these calls is given here.

As for `C[C@@H](Oc1cc(-c2cnn(C3CCNCC3)c2)cnc1N)c1c(Cl)ccc(F)c1Cl` [CRIZOTINIB], the Activity is 0.662% in [1], 45.9% in experiment [2], 27.3% in experiment [5] and 27.2% in experiment [6]. In addition, the inhibition result in experiment [3], in experiment [4], in experiment [7] and in experiment [8] was “Active” throughout.

On to `O=C1c2c(O)ccc(O)c2C(=O)c2c(NCCNCCO)ccc(NCCNCCO)c21` [MITOXANTRONE], for which the Activity was 16.4% in [9]; “Dose-dependent effect” in [11]; 66.7% in [12]; 18.6% in experiment [13]; 0.076% in [14]; 66.6% in [18]. The Activity in [19] was determined as 16.9%; in experiment [20] it was 18.7%; in experiment [23], 19.7%; in experiment [24], 17.2%; in experiment [26] it was 0.048%; in experiment [27], 63.8%. Besides, the Activity in experiment [28] came to 0.089%. For the same molecule, the values for the IC50 in experiment [10], in experiment [16] and in [17] were 3000 nM, above 160 nM and 13.8 nM, respectively. Moreover, the inhibition entry in experiment [15], in experiment [21], in experiment [22] and in experiment [25] was “Dose-dependent effect” each time.
